Activity calls are given as the source filed them. The rule behind the calls is not given here.

Holding throughout (assay type): cell-based
Series [1] relates to T1, Alpha-crystallin B chain (Homo sapiens), P02511 [R120G].
T1 sequence (whole entry): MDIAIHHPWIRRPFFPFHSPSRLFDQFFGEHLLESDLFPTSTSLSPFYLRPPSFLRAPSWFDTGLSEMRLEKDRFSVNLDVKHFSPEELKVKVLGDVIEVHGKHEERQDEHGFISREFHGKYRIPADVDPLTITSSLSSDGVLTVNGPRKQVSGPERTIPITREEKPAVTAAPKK
As to the kind of experiment: Inhibition of alpha-crystallin B R120G mutant (unknown origin)-induced intracellular protein aggregation expressed in human HeLa cells at 4 uM incubated for 6 to 8 hrs by fluorescence microscopy relative to untreated control. The procedure, abridged: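 Cells were transfected with mutant crystallin constructs using Lipofectamine 2000 and cultured for 16 h until the overexpressed mutants formed aggregates. Compounds were then added to the culture medium and incubated for 6~8 h. Aggregate dissolution was scored by fluorescence microscopy. For αB R120G, % inhibition at 0.4 and 4 µM was calculated against DMSO-treated cells; values are mean ± error.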

The subject of series [2] is T2, Gamma-crystallin D (Homo sapiens), P07320 [W43R].
T2 sequence (whole entry): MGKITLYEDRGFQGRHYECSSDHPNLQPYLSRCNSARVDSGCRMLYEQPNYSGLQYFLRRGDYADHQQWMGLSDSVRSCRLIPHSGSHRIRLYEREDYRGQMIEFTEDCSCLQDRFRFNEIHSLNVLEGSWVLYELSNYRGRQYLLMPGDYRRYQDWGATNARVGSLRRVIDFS
As to the kind of experiment: Inhibition of gamma-crystallin D W43R mutant (unknown origin)-induced intracellular protein aggregation expressed in human HeLa cells or HLE-B3 cells at 4 uM incubated for 6 to 8 hrs by fluorescence microscopy relative to untreated control. The procedure, abridged:
(§1)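 Cells were transfected with mutant crystallin and incubated 16 h to overexpress it and form aggregates. Compounds were then added to the medium for 6~8 h. Aggregates were scored by fluorescence microscopy, and percent inhibition was calculated against DMSO-treated cells.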

Series [3] relates to T3, Alpha-crystallin A chain (Homo sapiens), P02489 [Y118D].
T3 sequence (whole entry): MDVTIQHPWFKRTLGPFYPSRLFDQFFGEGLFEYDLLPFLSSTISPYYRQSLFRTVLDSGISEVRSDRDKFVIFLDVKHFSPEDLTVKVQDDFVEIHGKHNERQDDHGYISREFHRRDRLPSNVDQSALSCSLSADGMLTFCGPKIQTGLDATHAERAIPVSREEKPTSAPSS
The series can be described thus: Inhibition of alpha-crystallin A Y118D mutant (unknown origin)-induced intracellular protein aggregation expressed in human HeLa cells or HLE-B3 cells at 4 uM incubated for 6 to 8 hrs by fluorescence microscopy relative to untreated control. The procedure, abridged:
as §1

Series [4] has as its system T4, Beta-crystallin B2 (Homo sapiens), P43320 [V187E].
T4 sequence (whole entry): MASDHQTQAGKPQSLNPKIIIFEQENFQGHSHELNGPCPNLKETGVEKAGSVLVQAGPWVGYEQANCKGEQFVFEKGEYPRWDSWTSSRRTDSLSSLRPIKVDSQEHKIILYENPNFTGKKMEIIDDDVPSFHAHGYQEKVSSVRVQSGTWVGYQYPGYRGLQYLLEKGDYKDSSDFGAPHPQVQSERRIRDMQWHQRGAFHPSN
As to the kind of experiment: Inhibition of beta-crystallin B2 V187E mutant (unknown origin)-induced intracellular protein aggregation expressed in human HeLa cells or HLE-B3 cells at 4 uM incubated for 6 to 8 hrs by fluorescence microscopy relative to untreated control. The procedure, abridged:
as §1

Series [5] relates to T5, Gamma-crystallin C (Homo sapiens), P07315 [G129C].
T5 sequence (whole entry): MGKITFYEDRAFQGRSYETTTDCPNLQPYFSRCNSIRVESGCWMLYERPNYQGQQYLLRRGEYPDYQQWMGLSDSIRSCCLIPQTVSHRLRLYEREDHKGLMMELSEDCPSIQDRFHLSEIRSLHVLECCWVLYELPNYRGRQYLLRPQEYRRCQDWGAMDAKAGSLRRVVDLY
The series can be described thus: Inhibition of gamma-crystallin C G129C mutant (unknown origin)-induced intracellular protein aggregation expressed in human HeLa cells or HLE-B3 cells at 4 uM incubated for 6 to 8 hrs by fluorescence microscopy relative to untreated control. The essentials:
as §1

For series [6] the test system is unchanged. The series can be described thus: Inhibition of gamma-crystallin C G129C mutant (unknown origin)-induced cytotoxicity in human HeLa cells assessed as increase in cell viability at 0.04 to 4 uM incubated for 12 hrs by CCK8 assay.
For another series, the system named is HeLa. As to the kind of experiment: Toxicity in human HeLa cells transfected with peGFP-N1 assessed as reduction in cell viability of at 0.04 to 4 uM incubated for 12 hrs by CCK8 assay.
For series [7], the system named is T5, Gamma-crystallin C (Homo sapiens), P07315 [G129C]. As to the kind of experiment: Inhibition of gamma-crystallin C G129C mutant (unknown origin)-induced cytotoxicity in human HLE-B3 cells assessed as increase in cell viability at 0.04 to 4 uM incubated for 12 hrs by CCK8 assay.
The nature of series [8]: Toxicity in human HLE-B3 cells transfected with peGFP-N1 assessed as reduction in cell viability of at 0.04 to 4 uM incubated for 12 hrs by CCK8 assay.
The test system of series [9] is T4, Beta-crystallin B2 (Homo sapiens), P43320 [V187E]. As to the kind of experiment: Inhibition of beta-crystallin B2 V187E mutant (unknown origin)-induced cytotoxicity in human HeLa cells assessed as increase in cell viability at 0.04 to 4 uM incubated for 12 hrs by CCK8 assay.
The test system of series [10] is T1, Alpha-crystallin B chain (Homo sapiens), P02511 [R120G]. As to the kind of experiment: Inhibition of alpha-crystallin B R120G mutant (unknown origin)-induced cytotoxicity in human HLE-B3 cells assessed as increase in cell viability at 0.04 to 4 uM incubated for 12 hrs by CCK8 assay.
For series [11] the test system is unchanged. The series can be described thus: Inhibition of alpha-crystallin B R120G mutant (unknown origin)-induced cytotoxicity in human HeLa cells assessed as increase in cell viability at 0.04 to 4 uM incubated for 12 hrs by CCK8 assay.
Series [12] deals with T4, Beta-crystallin B2 (Homo sapiens), P43320 [V187E]. The series can be described thus: Inhibition of beta-crystallin B2 V187E mutant (unknown origin)-induced cytotoxicity in human HLE-B3 cells assessed as increase in cell viability at 0.04 to 4 uM incubated for 12 hrs by CCK8 assay.

Turning to `O=C1O[C@H]([C@@H](O)CO)C([O-])=C1O.[Na+]`, in series [1], the inhibition entry was “inactive”.
For `CC(C)=CCC[C@@H](C)[C@H]1CC[C@@]2(C)C3=C(CC[C@]12C)[C@@]1(C)CC[C@H](O)C(C)(C)[C@@H]1CC3`, the inhibition result in series [2], in [3], in [4] and in series [5] was “Active” throughout.
`N[C@@H](CCC(=O)N[C@@H](CS)C(=O)NCC(=O)O)C(=O)O`: the inhibition result in series [1] was “inactive”.
`C[C@H](CCCC(C)(C)O)[C@H]1CC[C@H]2[C@@H]3CC=C4C[C@@H](O)CC[C@]4(C)[C@H]3CC[C@]12C`: the inhibition result in [6], in series [7], in [9], in series [10], in series [11] and in series [12] was “inactive” each time. In addition, the Activity entry (with HeLa; in [8]) was “Toxic” throughout. For the same molecule, the inhibition entry in series [3] was “Active”.
With `O=C(O)c1cc(O)c2c3nc4ccccc4oc-3cc(=O)c2n1`, in series [1], the inhibition entry was “inactive”.
Turning to `O=C(O)COc1nn(Cc2ccccc2)c2ccccc12`, the inhibition result in series [1] was “inactive”.
